Data from ChEMBL document CHEMBL1133754, “Synthesis and antiviral evaluation of halogenated beta-D- and -L-erythrofuranosylbenzimidazoles” (J Med Chem, 2000).

What was measured:
HFF [1] = assay: Compound was tested for antiviral activity against AD169 strain of HCMV in a plaque reduction assay using HFF cells; format: functional, cell-based; details: Homo sapiens
[2] = (§1) Compound was tested for inhibition of KB cell growth in quadruplicate assay; format: functional, cell-based; details: Homo sapiens
How it was run: (§2)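 KB cell proliferation over two control population doublings; crystal violet staining with spectrophotometric quantification of eluted dye; quadruplicate assays; IC50 by linear regression of percent inhibition vs log concentration.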

HFF [3] = assay: Compound was tested for visual cytotoxicity on HFF cells unaffected by HCMV at the time of plaque enumeration; format: functional, cell-based; details: Homo sapiens
How it was run: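 Stationary HFF cells not affected by virus in plaque assay plates inspected microscopically for cytotoxicity at time of plaque enumeration; IC50 by regression of percent inhibition vs log concentration.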

Human betaherpesvirus 5 [4] = assay: Compound was tested for antiviral activity against HCMV in viral cytopathic effect (CPE) assay; format: functional, organism-based
How it was run: (§3)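 HCMV viral cytopathic effect scored microscopically as visible virus effects on cells; IC50 derived by linear regression of percent inhibition vs log drug concentration.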

[5] = Compound was tested for antiviral activity against Towne strain of HCMV in a yield reduction assay using HFF cells; format: functional; details: Homo sapiens
How it was run: (§4)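 HCMV Towne yield reduction in HFF cells, MOI 0.5; progeny titred by end-point dilution and plaque enumeration; IC50 from linear regression of percent inhibition against log drug concentration.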

Human betaherpesvirus 5 [6] = assay: Compound was tested for antiviral activity against HCMV in DNA hybridization assay; format: functional, organism-based
How it was run: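 HCMV replication measured by DNA hybridization; IC50 from linear regression of percent inhibition against log drug concentration.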

Human alphaherpesvirus 1 = assay: Compound was tested for antiviral activity against HSV-1 assayed by ELISA in quadruplicate wells; format: functional, organism-based
How it was run: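 HSV-1 replication measured by ELISA in quadruplicate wells; IC50 from linear regression of percent inhibition against log drug concentration.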

HFF [7] = assay: Compound was tested for antiviral activity against Towne strain of HCMV in a plaque reduction assay using HFF cells; format: functional, cell-based; details: Homo sapiens
KB = assay: as §1; format: functional, cell-based; details: Homo sapiens; how it was run: as §2
HFF [8] = assay: Compound was tested for antiviral activity against wild-type Towne virus of HCMV in plaque reduction assay using HFF cells; format: functional, cell-based; details: Homo sapiens
HFF [9] = assay: Compound was tested for antiviral activity against wild-type Towne virus of HCMV in yield reduction assay using HFF cells; format: functional, cell-based; details: Homo sapiens; how it was run: as §4
HFF [10] = assay: Compound was tested for antiviral activity against C-4 Towne virus of HCMV in plaque reduction assay using HFF cells; format: functional, cell-based; details: Homo sapiens
HFF [11] = assay: Compound was tested for antiviral activity against C-4 Towne virus of HCMV in yield reduction assay using HFF cells; format: functional, cell-based; details: Homo sapiens
HFF [12] = assay: Compound was tested for antiviral activity against wild-type AD169 virus of HCMV in plaque reduction assay using HFF cells; format: functional, cell-based; details: Homo sapiens
HFF [13] = assay: Compound was tested for antiviral activity against 2916 strain of HCMV in plaque reduction assay using HFF cells; format: functional, cell-based; details: Homo sapiens
[14] = Compound was tested for inhibition of MOLT 4 cells.; format: functional, cell-based, Homo sapiens
How it was run: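 Cytotoxicity in MOLT 4 cells (human T-cell lymphocytic leukemia line). IC50 from linear regression of percent inhibition against log drug concentration; >100 µM means IC50 was not reached at the highest concentration tested.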

Human betaherpesvirus 5 [15] = assay: Compound was tested for antiviral activity against HCMV in viral cytopathic effect(CPE) assay; format: functional, organism-based; how it was run: as §3
HFF [16] = assay: (§5) Compound was tested for antiviral activity against C-4 Towne strain of HCMV in yield reduction assay using HFF cells; format: functional; details: Homo sapiens
HFF [17] = assay: (§6) Compound was tested for antiviral activity against wild-type Towne strain of HCMV in yield reduction assay using HFF cells; format: functional; details: Homo sapiens; how it was run: as §4
HFF [18] = assay: Compound was tested for antiviral activity against 2916 type AD169 virus of HCMV in plaque reduction assay using HFF cells; format: functional, cell-based; details: Homo sapiens
HFF [19] = assay: (§7) Compound was tested for antiviral activity against 2916 AD169 strain of HCMV in yield reduction assay using HFF cells; format: functional, cell-based; details: Homo sapiens
HFF [20] = assay: Compound was tested for antiviral activity against AD169 strain of HCMV in a plaque assay using HFF cells; format: functional, cell-based; details: Homo sapiens
HFF [21] = assay: (§8) Compound was tested for antiviral activity against wild-type AD169 strain of HCMV in yield reduction assay using HFF cells; format: functional, cell-based; details: Homo sapiens
HFF [22] = assay: as §6; format: functional, cell-based; details: Homo sapiens; how it was run: as §4
HFF [23] = assay: as §5; format: functional, cell-based; details: Homo sapiens
HFF [24] = assay: as §8; format: functional; details: Homo sapiens
HFF [25] = assay: as §7; format: functional; details: Homo sapiens

CC(=O)OC1[C@@H](OC(C)=O)CO[C@H]1n1c(Br)nc2cc(Cl)c(Cl)cc21 (stereo partly drawn)
IC50 (HFF [1]): 50 nM | IC50 [2]: 60 µM | IC50 (HFF [3]): 59 µM | IC50 (Human betaherpesvirus 5 [4]): 50 nM | IC90 [5]: 50 nM | IC50 (Human betaherpesvirus 5 [6]): 210 nM | IC50 (Human alphaherpesvirus 1): > 100 µM | IC50 (HFF [7]): 220 nM

CC(=O)OC1[C@@H](OC(C)=O)CO[C@H]1n1c(Cl)nc2cc(Cl)c(Cl)cc21 (stereo partly drawn)
IC50 [2]: 45 µM | IC50 (HFF [3]): 41 µM | IC50 (Human betaherpesvirus 5 [4]): 100 nM | IC90 [5]: 100 nM | IC50 (Human betaherpesvirus 5 [6]): 330 nM | IC50 (Human alphaherpesvirus 1): > 100 µM | IC50 (HFF [7]): 250 nM

OC[C@H]1O[C@@H](n2c(Br)nc3cc(Cl)c(Cl)cc32)[C@H](O)[C@@H]1O
IC50 (KB): > 100 µM | IC50 (HFF [8]): 1700 nM | IC50 (HFF [3]): 118 µM | IC50 (Human betaherpesvirus 5 [4]): 300 nM | IC90 [5]: 200 nM | IC50 (Human betaherpesvirus 5 [6]): 520 nM | IC50 (HFF [9]): 300 nM | IC50 (HFF [10]): 31 µM | IC90 (HFF [11]): 8 µM | IC50 (Human alphaherpesvirus 1): 130 µM | IC50 (HFF [7]): 700 nM | IC50 (HFF [12]): 340 nM | IC50 (HFF [13]): 410 nM

OC[C@H]1O[C@@H](n2c(Cl)nc3cc(Cl)c(Cl)cc32)[C@H](O)[C@@H]1O
IC50 [2]: 210 µM | IC90 [5]: 1300 nM | IC50 (HFF [7]): 2800 nM

O[C@@H]1COC(n2c(Cl)nc3cc(Cl)c(Cl)cc32)[C@@H]1O (stereo partly drawn)
IC50 [2]: 60 µM | IC50 (HFF [3]): 32 µM | IC50 (Human betaherpesvirus 5 [4]): 100 nM | IC90 [5]: 120 nM | IC50 (Human betaherpesvirus 5 [6]): 100 nM | IC50 (Human alphaherpesvirus 1): > 100 µM | IC50 (HFF [7]): 240 nM

CC(C)Nc1nc2cc(Cl)c(Cl)cc2n1C1OC[C@H](O)[C@@H]1O (stereo partly drawn)
IC50 (Human betaherpesvirus 5 [4]): 2300 nM | IC50 (Human betaherpesvirus 5 [6]): 800 nM | IC50 [14]: 15 µM

CC(C)Nc1nc2c(Br)c(Cl)c(Cl)cc2n1C1OC[C@@H](O)[C@H]1O (stereo partly drawn)
IC50 (Human betaherpesvirus 5 [4]): 1000 nM | IC50 (Human betaherpesvirus 5 [6]): 160 nM | IC50 [14]: 13 µM

O[C@@H]1COC(n2c(Cc3ccccc3S)nc3cc(Cl)c(Cl)cc32)[C@@H]1O (stereo partly drawn)
IC50 (KB): 60 µM | IC50 (HFF [3]): 32 µM | IC50 (Human betaherpesvirus 5 [4]): > 10000 nM | IC50 (Human betaherpesvirus 5 [6]): > 10000 nM | IC50 (Human alphaherpesvirus 1): 65 µM | IC50 (HFF [7]): 32000 nM

CC(C)Nc1nc2cc(Cl)c(Cl)cc2n1C1OC[C@@H](O)[C@H]1O (stereo partly drawn)
IC50 (HFF [1]): 1800 nM | IC50 (Human betaherpesvirus 5 [15]): 800 nM | IC50 (KB): > 100 µM | IC90 (HFF [16]): 8.5 µM | IC50 (HFF [3]): > 100 µM | IC90 [5]: 5000 nM | IC50 (Human betaherpesvirus 5 [6]): 420 nM | IC50 [14]: 84 µM | IC50 (Human alphaherpesvirus 1): > 100 µM | IC50 (HFF [7]): 7900 nM | IC90 (HFF [17]): 6.9 µM

O[C@@H]1COC(n2c(NC3CC3)nc3cc(Cl)c(Cl)cc32)[C@@H]1O (stereo partly drawn)
IC50 [2]: > 100 µM | IC90 (HFF [16]): 5 µM | IC50 (HFF [3]): > 100 µM | IC50 (Human betaherpesvirus 5 [4]): 600 nM | IC90 [5]: 6800 nM | IC50 (Human betaherpesvirus 5 [6]): 260 nM | IC50 [14]: 132 µM | IC50 (Human alphaherpesvirus 1): > 100 µM | IC50 (HFF [7]): 19000 nM | IC90 (HFF [17]): 10 µM

O[C@@H]1C(n2c(NC3CC3)nc3cc(Cl)c(Cl)cc32)OC[C@@H]1O (stereo partly drawn)
IC50 (Human betaherpesvirus 5 [4]): 2300 nM | IC50 (Human betaherpesvirus 5 [6]): 2000 nM | IC50 [14]: 43 µM

O[C@@H]1COC(n2c(Br)nc3cc(Cl)c(Cl)cc32)[C@@H]1O (stereo partly drawn)
IC50 (HFF [1]): 40 nM | IC50 (KB): 50 µM | IC50 (HFF [8]): 230 nM | IC50 (HFF [3]): 32 µM | IC50 (Human betaherpesvirus 5 [4]): 50 nM | IC90 [5]: 60 nM | IC50 (Human betaherpesvirus 5 [6]): 230 nM | IC50 (HFF [10]): 12 µM | IC50 [14]: 47 µM | IC50 (Human alphaherpesvirus 1): 50 µM | IC50 (HFF [7]): 240 nM | IC50 (HFF [12]): 30 nM | IC50 (HFF [18]): 30 nM

CC(C)Nc1nc2c(Cl)c(Cl)c(Cl)cc2n1C1OC[C@H](O)[C@@H]1O (stereo partly drawn)
IC50 (Human betaherpesvirus 5 [4]): 800 nM | IC50 (Human betaherpesvirus 5 [6]): 150 nM

CC(C)Nc1nc2cc(Cl)c(Cl)cc2n1C1O[C@@H](CO)[C@H](O)[C@@H]1O (stereo partly drawn)
IC50 [2]: 65 µM | IC90 (HFF [16]): 0.7 µM | IC50 (HFF [3]): > 100 µM | IC50 (HFF [19]): > 100 µM | IC90 [5]: 600 nM | IC50 (Human betaherpesvirus 5 [6]): 100 nM | IC50 (Human alphaherpesvirus 1): > 100 µM | IC50 (HFF [20]): 450 nM | IC90 (HFF [17]): 0.59 µM | IC50 (HFF [21]): 330 nM

Nc1nc2c(ncn2COC(CO)CO)c(=O)[nH]1 [GANCICLOVIR]
IC50 (Human betaherpesvirus 5 [15]): 2000 nM | IC50 (KB): > 100 µM | IC50 (HFF [22]): 4.5 µM | IC90 (HFF [23]): 4.1 µM | IC50 (HFF [3]): > 100 µM | IC90 [5]: 1600 nM | IC50 (Human betaherpesvirus 5 [6]): 880 nM | IC90 (HFF [24]): 3.3 µM | IC90 (HFF [25]): 3.6 µM
